Results as given in the M2OR odorant receptor database.
Numbering of substitutions follows the chain as printed.

Legend:
Conditions in all cases: stereoisomer not certain
[1] = molecular target: T1, OR51B5 (Homo sapiens) (UniProt Q9H339)
T1 sequence (whole entry): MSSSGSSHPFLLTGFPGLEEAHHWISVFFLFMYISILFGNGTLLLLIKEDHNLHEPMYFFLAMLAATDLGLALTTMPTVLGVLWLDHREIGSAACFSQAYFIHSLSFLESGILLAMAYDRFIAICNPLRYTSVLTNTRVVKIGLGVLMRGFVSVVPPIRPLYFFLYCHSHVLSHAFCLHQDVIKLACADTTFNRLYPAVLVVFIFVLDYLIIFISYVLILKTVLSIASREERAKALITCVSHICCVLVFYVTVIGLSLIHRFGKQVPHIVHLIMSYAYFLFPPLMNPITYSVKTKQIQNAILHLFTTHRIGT
Summary of the method: (§1)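 Transient luciferase assays in mammalian cell lines were common, though methods varied by source. The values come from published papers and their supplementary material, with extra details from the original authors when needed. Responsive refers to a measured signal the original authors judged statistically different from baseline, and non-responsive (inactive) to the remainder.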

[2] = molecular target: T2, OR4S2 (Homo sapiens) (UniProt Q8NH73)
T2 sequence (whole entry): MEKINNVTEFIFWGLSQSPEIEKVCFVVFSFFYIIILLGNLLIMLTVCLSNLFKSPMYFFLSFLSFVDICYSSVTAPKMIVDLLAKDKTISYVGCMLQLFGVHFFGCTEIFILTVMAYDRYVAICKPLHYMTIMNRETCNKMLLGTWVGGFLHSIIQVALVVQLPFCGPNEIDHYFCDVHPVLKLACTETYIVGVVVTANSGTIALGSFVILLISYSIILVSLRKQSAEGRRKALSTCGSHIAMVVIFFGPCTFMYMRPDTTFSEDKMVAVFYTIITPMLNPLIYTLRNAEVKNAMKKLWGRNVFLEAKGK
Summary of the method: as §1

[3] = molecular target: T3, OR4X1 (Homo sapiens) (UniProt Q8NH49)
T3 sequence (whole entry): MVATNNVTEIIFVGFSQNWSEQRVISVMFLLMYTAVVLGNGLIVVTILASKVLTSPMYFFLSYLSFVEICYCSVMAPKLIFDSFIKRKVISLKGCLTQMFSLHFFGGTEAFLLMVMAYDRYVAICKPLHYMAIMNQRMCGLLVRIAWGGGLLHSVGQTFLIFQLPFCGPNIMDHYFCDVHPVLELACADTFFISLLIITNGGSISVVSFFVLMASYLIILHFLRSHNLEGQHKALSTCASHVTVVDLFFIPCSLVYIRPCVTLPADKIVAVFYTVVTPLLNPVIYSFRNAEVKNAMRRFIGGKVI
Summary of the method: as §1

[4] = molecular target: T4, OR4X2 (Homo sapiens) (UniProt Q8NGF9)
T4 sequence (whole entry): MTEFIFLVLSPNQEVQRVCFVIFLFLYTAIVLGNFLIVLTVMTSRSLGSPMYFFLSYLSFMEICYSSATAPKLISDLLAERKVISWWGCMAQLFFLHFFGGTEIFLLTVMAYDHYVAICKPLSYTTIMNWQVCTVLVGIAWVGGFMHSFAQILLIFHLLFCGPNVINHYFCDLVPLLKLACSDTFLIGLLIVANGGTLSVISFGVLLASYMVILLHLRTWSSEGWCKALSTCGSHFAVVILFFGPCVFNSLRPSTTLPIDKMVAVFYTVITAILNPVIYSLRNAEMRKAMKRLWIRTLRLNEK
Summary of the method: as §1

[5] = molecular target: T5, OR51A2 (Homo sapiens) (UniProt Q8NGJ7)
T5 sequence (whole entry): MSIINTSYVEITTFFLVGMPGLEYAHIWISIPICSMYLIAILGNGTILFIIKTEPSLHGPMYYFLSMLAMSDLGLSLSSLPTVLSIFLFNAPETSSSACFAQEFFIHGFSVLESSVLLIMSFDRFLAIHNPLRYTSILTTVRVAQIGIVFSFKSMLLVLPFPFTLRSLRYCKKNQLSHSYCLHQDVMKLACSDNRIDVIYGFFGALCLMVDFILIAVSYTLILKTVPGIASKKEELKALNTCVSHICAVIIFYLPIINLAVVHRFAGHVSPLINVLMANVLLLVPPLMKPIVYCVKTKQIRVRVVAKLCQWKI
Summary of the method: as §1

[6] = molecular target: T6, OR51A4 (Homo sapiens) (UniProt Q8NGJ6)
T6 sequence (whole entry): T5 sequence (whole entry) with G59E, T94I, S97N, S167N, P227L, E235Q, G267R, M288T, K289N, W311R
Summary of the method: as §1

[7] = molecular target: T7, OR51A7 (Homo sapiens) (UniProt Q8NH64)
T7 sequence (whole entry): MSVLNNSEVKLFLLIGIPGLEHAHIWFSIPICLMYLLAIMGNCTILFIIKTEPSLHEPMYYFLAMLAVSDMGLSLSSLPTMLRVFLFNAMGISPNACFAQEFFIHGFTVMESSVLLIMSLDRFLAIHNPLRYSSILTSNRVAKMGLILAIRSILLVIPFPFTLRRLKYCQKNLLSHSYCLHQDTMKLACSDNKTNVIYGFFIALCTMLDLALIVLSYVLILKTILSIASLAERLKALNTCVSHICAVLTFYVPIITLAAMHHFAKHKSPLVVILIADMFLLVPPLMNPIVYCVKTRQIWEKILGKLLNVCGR
Summary of the method: as §1

[8] = molecular target: T8, OR51B2 (Homo sapiens) (UniProt Q9Y5P1)
T8 sequence (whole entry): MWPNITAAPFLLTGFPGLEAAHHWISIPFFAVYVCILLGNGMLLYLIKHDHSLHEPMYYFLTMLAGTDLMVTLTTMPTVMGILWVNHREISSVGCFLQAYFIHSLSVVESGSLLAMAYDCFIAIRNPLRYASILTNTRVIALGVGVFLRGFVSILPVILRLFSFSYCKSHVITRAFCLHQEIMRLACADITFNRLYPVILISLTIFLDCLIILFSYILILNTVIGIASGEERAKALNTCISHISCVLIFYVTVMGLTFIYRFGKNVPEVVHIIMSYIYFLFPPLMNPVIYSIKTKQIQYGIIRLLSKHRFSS
Summary of the method: as §1

[9] = molecular target: T9, OR51B4 (Homo sapiens) (UniProt Q9Y5P0)
T9 sequence (whole entry): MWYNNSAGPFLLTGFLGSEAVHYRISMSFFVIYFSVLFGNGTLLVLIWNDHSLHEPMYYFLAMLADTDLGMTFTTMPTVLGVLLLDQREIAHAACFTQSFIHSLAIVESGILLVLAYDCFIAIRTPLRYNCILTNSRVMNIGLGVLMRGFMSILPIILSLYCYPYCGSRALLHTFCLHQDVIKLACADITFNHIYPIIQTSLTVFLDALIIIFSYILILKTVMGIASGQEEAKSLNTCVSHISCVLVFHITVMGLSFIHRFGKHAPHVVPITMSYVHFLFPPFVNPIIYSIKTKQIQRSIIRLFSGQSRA
Summary of the method: as §1

[10] = molecular target: T10, OR51B6 (Homo sapiens) (UniProt Q9H340)
T10 sequence (whole entry): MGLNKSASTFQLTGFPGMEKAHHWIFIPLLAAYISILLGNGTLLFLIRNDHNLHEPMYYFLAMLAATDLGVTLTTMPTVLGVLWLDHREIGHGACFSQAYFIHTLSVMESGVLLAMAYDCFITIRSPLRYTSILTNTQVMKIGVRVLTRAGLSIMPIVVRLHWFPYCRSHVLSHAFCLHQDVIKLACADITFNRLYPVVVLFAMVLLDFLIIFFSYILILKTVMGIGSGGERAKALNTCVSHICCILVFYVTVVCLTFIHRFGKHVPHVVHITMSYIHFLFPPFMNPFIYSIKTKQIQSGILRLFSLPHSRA
Summary of the method: as §1

[11] = molecular target: T11, OR51D1 (Homo sapiens) (UniProt Q8NGF3)
T11 sequence (whole entry): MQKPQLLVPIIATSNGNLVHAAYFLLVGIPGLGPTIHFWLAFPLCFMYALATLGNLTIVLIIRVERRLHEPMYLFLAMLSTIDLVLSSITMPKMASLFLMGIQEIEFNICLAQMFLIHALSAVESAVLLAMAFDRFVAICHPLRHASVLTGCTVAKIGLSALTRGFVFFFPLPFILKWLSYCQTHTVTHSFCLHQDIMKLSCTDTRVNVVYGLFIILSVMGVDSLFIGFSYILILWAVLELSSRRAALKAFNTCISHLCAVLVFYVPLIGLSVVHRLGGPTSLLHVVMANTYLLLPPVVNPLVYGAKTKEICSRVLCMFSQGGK
Summary of the method: as §1

[12] = molecular target: T12, OR51E1 (Homo sapiens) (UniProt Q8TCB6)
T12 sequence (whole entry): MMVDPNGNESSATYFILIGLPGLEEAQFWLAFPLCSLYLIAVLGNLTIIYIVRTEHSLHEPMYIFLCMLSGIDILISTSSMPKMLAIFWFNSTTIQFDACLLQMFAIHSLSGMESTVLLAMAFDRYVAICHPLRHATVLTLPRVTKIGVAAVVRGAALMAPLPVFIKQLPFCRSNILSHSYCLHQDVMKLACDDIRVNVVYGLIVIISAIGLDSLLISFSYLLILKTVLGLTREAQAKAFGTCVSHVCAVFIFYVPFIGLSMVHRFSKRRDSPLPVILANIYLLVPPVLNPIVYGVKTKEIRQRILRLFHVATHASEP
Summary of the method: as §1

[13] = molecular target: T13, OR51E2 (Homo sapiens) (UniProt Q9H255)
T13 sequence (whole entry): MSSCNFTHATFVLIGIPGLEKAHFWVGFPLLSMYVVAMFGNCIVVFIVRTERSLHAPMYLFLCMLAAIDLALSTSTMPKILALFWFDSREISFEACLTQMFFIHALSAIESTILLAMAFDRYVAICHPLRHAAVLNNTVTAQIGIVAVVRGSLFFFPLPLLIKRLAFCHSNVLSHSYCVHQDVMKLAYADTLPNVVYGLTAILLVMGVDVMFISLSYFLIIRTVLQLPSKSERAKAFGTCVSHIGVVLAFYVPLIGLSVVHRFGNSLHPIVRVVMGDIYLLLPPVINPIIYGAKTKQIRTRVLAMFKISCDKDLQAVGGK
Summary of the method: as §1

[14] = molecular target: T14, OR51F2 (Homo sapiens) (UniProt Q8NH61)
T14 sequence (whole entry): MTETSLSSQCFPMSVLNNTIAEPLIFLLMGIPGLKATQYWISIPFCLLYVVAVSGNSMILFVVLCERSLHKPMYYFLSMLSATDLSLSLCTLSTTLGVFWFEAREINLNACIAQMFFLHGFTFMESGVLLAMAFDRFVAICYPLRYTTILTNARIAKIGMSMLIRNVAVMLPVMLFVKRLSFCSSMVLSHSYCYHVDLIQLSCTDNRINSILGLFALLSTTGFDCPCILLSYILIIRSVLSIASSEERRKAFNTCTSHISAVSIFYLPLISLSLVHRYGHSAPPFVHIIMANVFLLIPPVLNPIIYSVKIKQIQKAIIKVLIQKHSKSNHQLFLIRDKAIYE
Summary of the method: as §1

[15] = molecular target: T15, OR51G1 (Homo sapiens) (UniProt Q8NGK1)
T15 sequence (whole entry): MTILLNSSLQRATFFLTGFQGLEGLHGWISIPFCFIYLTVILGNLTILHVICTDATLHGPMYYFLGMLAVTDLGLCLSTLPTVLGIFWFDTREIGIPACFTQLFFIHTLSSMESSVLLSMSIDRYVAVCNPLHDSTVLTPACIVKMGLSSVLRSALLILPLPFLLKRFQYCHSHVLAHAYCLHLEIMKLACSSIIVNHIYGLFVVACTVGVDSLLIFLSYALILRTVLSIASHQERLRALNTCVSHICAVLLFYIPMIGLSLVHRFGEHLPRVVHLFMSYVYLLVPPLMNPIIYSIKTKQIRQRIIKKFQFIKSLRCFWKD
Summary of the method: as §1

[16] = molecular target: T16, OR51G2 (Homo sapiens) (UniProt Q8NGK0)
T16 sequence (whole entry): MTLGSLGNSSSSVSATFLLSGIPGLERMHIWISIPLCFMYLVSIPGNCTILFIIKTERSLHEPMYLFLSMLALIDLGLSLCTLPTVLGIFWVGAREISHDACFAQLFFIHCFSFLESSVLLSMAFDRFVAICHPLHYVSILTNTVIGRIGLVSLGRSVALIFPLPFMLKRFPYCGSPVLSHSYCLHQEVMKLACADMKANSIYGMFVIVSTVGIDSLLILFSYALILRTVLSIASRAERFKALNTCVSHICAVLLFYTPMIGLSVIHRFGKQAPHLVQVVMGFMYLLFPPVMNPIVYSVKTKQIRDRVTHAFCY
Summary of the method: as §1

[17] = molecular target: T17, OR51I1 (Homo sapiens) (UniProt Q9H343)
T17 sequence (whole entry): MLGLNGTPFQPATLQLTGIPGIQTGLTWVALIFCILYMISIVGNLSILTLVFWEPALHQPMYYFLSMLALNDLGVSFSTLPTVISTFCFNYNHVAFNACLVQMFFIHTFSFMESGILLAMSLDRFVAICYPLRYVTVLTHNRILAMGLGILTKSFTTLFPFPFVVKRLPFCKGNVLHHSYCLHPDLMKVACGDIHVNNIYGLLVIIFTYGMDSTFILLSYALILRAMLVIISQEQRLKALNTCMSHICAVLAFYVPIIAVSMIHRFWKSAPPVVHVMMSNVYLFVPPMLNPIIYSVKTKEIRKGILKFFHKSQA
Summary of the method: as §1

Measured: odorant receptor agonist call;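 also: active if original authors judged signal statistically different from baseline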

CCCCCCCCCCCC(=O)OCC
inactive: [1]

Cc1cnc(C)c(C)n1
inactive: all assays above

CCCCCCCCCCCCCCC(=O)O
inactive: [1]
